Screening results as filed in PubChem.
KCNQ1 pot – potentiators or activators of KCNQ1 channel, primary screen, cell-based, thallium flux, high-throughput. AID 2648, 2010. 310,000 compounds, 0.35% hits. CHO-K1 KCNQ1, thallium flux FluxOR fluorescence; hits give high values. B-score at 10 µM. Potassium voltage-gated channel subfamily KQT member 1 (Homo sapiens), P51787;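 active = fluorescence ratio B-score, a plate-corrected score, at least three library SD, with initial intensity B-score within 5 SD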
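Assay system: CHO-K1 cells stably expressing KCNQ1; Medium: assay buffer with matched DMSO; Also added: K+/Tl+ depolarizing stimulus; Dosing: single dose; Timing: dye 90 min, compound 20 min, room temperature; Measured by: kinetic FluxOR thallium fluorescence, 10-s 1-Hz baseline, 110-s post-stimulus read; Read-out: peak-minus-minimum fluorescence over initial fluorescence, negative-control normalized, B-scored.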
KCNK3 inh – human KCNK3 channel inhibitors, primary screen, CHO cells, FluxOR thallium flux, B-score | B-score at 10 µM | FluxOR fluorescence; hits give low values | 340,000 compounds, 0.84% hits | Potassium channel subfamily K member 3 (Homo sapiens), O14649;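 active = B-score under library mean minus 4 SD, starting fluorescence ratio at most library mean plus 5 SD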;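 note: more negative B-score means stronger inhibition of thallium flux through KCNK3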
Kir21 inh – inhibitors of mouse Kir2.1 inward-rectifier potassium channel. HEK293-Kir2.1, FluxOR thallium flux fluorescence; hits give low values. B-score at 10 µM. 310,000 compounds, 0.85% hits. AID 1672, 2009;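 active = fluorescence ratio B-score at or below minus 3 SD of library scores, with starting-brightness B-score within 2 SD, cut at about -4.2 in these data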;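 note: channel flux triggered by added potassium and thallium sulfate stimulus; B-score of peak minus minimum fluorescence over baseline after thallium stimulus; more negative B-score means stronger Kir2.1 block with less thallium influx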
KCNQ1 inh – inhibitors of human KCNQ1 channel, primary screen, cell-based, thallium flux, high-throughput | AID 2642, 2010 | CHO-K1 KCNQ1, FluxOR thallium flux fluorescence; hits give high values | Potassium voltage-gated channel subfamily KQT member 1 (Homo sapiens), P51787 | B-score at 10 µM | 310,000 compounds, 1.3% hits;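 active = compounds whose thallium flux B-score, printed positive for inhibition, exceeds three library SD while starting fluorescence stays within three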;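 note: channel opened by potassium depolarization with thallium stimulus after 20 min compound exposure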
hERG rescue – hERG rescue from dofetilide block, primary screen, cell-based, CHO-hERG, FluxOR thallium flux, dofetilide IC70 | Voltage-gated inwardly rectifying potassium channel KCNH2 (Homo sapiens), Q12809 | dofetilide IC70 present | activation (rescue from dofetilide block), less the hit threshold, % at 10 µM | 310,000 compounds, 0.51% hits;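 active = activation above the mean of controls blocked by dofetilide plus 5 SD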;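 note: thallium influx through hERG after potassium depolarization seen as dye fluorescence rise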
Target sequence (Q12809 whole entry, looked up): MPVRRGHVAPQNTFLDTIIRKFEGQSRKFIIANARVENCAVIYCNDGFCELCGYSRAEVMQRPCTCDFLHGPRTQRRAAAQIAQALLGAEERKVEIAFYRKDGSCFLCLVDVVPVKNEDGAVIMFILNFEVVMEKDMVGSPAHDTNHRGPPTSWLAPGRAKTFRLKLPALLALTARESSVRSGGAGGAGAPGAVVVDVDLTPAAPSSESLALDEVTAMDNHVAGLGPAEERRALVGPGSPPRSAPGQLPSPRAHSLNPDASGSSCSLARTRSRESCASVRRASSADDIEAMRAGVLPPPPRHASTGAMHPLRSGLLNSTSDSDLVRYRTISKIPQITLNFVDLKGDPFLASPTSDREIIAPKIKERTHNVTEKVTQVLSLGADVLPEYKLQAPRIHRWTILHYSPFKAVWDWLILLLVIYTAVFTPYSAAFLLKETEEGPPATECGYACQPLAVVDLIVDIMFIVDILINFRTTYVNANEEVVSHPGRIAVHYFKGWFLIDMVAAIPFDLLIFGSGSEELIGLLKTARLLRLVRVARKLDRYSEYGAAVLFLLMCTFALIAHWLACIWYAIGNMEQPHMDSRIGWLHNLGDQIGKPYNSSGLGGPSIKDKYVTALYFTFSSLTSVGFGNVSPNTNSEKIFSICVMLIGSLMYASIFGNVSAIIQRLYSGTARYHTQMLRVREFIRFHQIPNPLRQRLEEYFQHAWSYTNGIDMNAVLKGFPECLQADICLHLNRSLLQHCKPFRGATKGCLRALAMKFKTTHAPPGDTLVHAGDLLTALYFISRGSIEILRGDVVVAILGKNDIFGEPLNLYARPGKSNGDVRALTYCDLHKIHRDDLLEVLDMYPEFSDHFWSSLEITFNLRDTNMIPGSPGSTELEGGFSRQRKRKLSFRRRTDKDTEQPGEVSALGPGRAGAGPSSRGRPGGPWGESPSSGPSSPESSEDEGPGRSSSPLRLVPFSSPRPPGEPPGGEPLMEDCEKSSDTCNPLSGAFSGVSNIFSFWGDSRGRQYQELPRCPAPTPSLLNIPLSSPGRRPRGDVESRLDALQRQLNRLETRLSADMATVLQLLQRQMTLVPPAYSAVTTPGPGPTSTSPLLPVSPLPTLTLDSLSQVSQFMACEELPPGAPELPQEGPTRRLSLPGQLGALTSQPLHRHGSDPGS
KCNK9 block – KCNK9 potassium channel inhibitors, primary screen, HEK293 cells, thallium flux; Potassium channel subfamily K member 9 (Homo sapiens), Q9NPC2; 310,000 compounds, 1.2% hits; FluxOR thallium flux fluorescence; hits give low values; AID 488922, 2010; B-score at 10 µM;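 active = ratio B-score over 3 SD below the library mean, with starting fluorescence within 5 SD of its mean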;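 note: negative B-score means less thallium flux so channel inhibition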
KCNK3 inh conf – retest of human KCNK3 channel inhibitors, confirmation, CHO cells, FluxOR thallium flux, triplicate | shares compounds with KCNK3 inh | FluxOR fluorescence; 0% buffer, 100% carvedilol maximal block | 2,400 compounds, 99% hits | ratio percent of control, % at 10 µM;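 active = ratio percent of control, averaged over triplicates, above buffer control mean plus 5 SD, cut at about 64% in these data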;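 note: ratio is the fluorescence rise from min to max over baseline after thallium stimulus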
KCNK3 uninduced – thallium flux inhibition in non-induced cells, primary screen, counter-screen for KCNK3 inhibitor project, cell-based, non-induced KCNK3 line, FluxOR thallium, triplicate; shares compounds with KCNK3 inh; non-induced KCNK3 parental cells; hits give low values; thallium flux ratio (lower = more inhibition) at 10 µM; 2,400 compounds, 40% hits; AID 651747, 2012;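 active = thallium flux ratio, averaged over three wells, more than 5 SD below the buffer control mean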;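 note: host cells are CHO cells without KCNK3 induction; ratio is peak minus trough fluorescence over baseline then normalized to buffer controls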
* hit, by the source's call; i = inactive; x = no result given. The list is not random: actives were taken first. Their share in the collection is about 3.8%.

SMILES	KCNQ1 pot	KCNK3 inh	Kir21 inh	KCNQ1 inh	hERG rescue	KCNK9 block	KCNK3 inh conf	KCNK3 uninduced
CCN1CCN(c2c(/C=C3\SC(=S)N(Cc4ccco4)C3=O)c(C)c(C#N)c(=O)n2C)CC1	i	-16*	-1.8	7*	-37	i	141*	0.089*
Cc1ccc(C)c(C(=O)COC(=O)c2c(-c3ccccc3)noc2C)c1	x	-14*	x	x	x	x	136*	i
COc1ccc(N(CCCN2C(=O)c3cccc4cccc(c34)C2=O)C(=O)c2ccncc2)cc1	i	i	-1.3	i	-12	i	x	x
CCN(CC)CC(=O)Nc1ccccc1SCC(=O)Nc1ccsc1C(=O)OC	i	-9.9*	-3.1	i	-11	i	98*	i
COC(=O)c1sc(S(=O)(=O)Nc2c(C)nn(C)c2C)c(C(=O)OC)c1C	x	i	x	x	x	x	x	x
CCNC(=S)N1CCc2cc(OC)c(OC)cc2C1COc1ccc(F)cc1 (configuration not stated)	i	-8.7*	0.58	i	-10	i	102*	i
O=S(=O)(c1cc(Br)ccc1Br)N1CCCCCC1	i	-11*	-0.45	i	-4	i	129*	0.14*
COc1ccc(NC2c3ccccc3C(=O)N2c2cccnc2)cc1Cl (configuration not stated)	i	-10*	-1.7	i	-14	i	117*	i
CCCCOc1ccc(C(=O)OCC(=O)c2c(N)n(C)c(=O)n(C)c2=O)cc1	x	i	x	x	x	x	x	x
Cc1csc(NC(=O)c2ccc(Cn3nc(C)c(Br)c3C)o2)n1	i	i	-0.06	i	-23	i	x	x
C=CCn1c(-c2ccccc2)cc(SC)c(C#N)c1=O	i	-9.5*	1.8	i	-2	i	84*	i
COc1ccc(OC)c(C2(O)CSC(=Nc3cccnc3)N2Cc2ccco2)c1 (configuration not stated)	i	-11*	-0.34	i	-16	i	0	i
CCN(CC)CCNC(=O)c1ccc(NC(=O)c2cn(-c3ccc(F)cc3)nc2-c2cccc(OC)c2)cc1	i	-9*	-5.5*	11*	-17	i	111*	0.15*
COc1ccc(Nc2nnc(-c3ccc(O)cc3)c3ccccc23)cc1	i	-8.9*	-0.02	i	-14	i	98*	i
Nc1ccnc(C(F)(F)F)c1C(=O)c1ccccc1	i	i	0.04	i	-11	i	x	x
Nc1c(CO)nnn1-c1ccccc1	i	i	2.1	i	-7	i	x	x
Cc1ccccc1Cn1nc(C)c(NC(=O)c2sc3ccccc3c2Cl)c1C	i	-9*	1.1	i	-9	i	149*	0.11*
Cc1cccc(N2CC(C(=O)OCC(=O)Nc3sccc3C(N)=O)CC2=O)c1C (configuration not stated)	x	i	x	x	x	x	x	x
CCN(CC)S(=O)(=O)c1ccc(NC(=O)c2cccs2)cc1	i	-10*	-0.14	i	-14	i	83*	i
Cc1noc(C)c1COc1cccc(C(=O)Oc2ccc3c(c2)OCO3)c1	i	-8.8*	-0.78	i	-11	i	96*	i
Cc1ccc(S(=O)(=O)CCC(=O)OCC(=O)NC(=O)c2ccccc2)cc1	i	i	1.1	i	-18	i	x	x
O=C(NCCn1cc(SCc2ccc(F)cc2)c2ccccc21)c1ccccc1F	i	-16*	-1.6	11*	-23	-7.5*	140*	0.12*
O=C(NCc1ccccc1)C1=C[C@H](c2ccc3c(c2)OCO3)C[C@H](OCc2ccc(CO)cc2)O1	i	i	-0.64	i	-22	i	x	x
C=CCSc1ncc(CO)n1Cc1ccccc1	i	i	-0.81	i	-3	i	x	x
COc1cccc(-n2ccnc2SCC(=O)NCc2ccccc2)c1	i	i	-2.1	i	-5	i	x	x
SMILES	KCNQ1 pot	KCNK3 inh	Kir21 inh	KCNQ1 inh	hERG rescue	KCNK9 block	KCNK3 inh conf	KCNK3 uninduced
COc1ccc(OC)c(Nc2nc(NCc3ccco3)c3ccccc3n2)c1	i	-17*	-0.12	i	-9	i	134*	0.15*
Cc1cccc(OCCCn2c(=O)oc3ccc(C)cc32)c1	i	-9.3*	0.22	i	-7	i	94*	i
CCOC(=O)c1ccc(NC(=O)CSc2nnc(-c3ccncc3)n2C)cc1	i	i	-0.45	i	-8	i	x	x
COc1ccc(OC)c(-c2csc(N(CC3CCCO3)C(=O)C3CCCCC3)n2)c1 (configuration not stated)	i	-9.5*	0.31	i	-9	i	93*	i
O=C(c1ccc2c(=O)n(CCc3ccccc3)c(=O)[nH]c2c1)N1CCN(c2ccc(F)cc2)CC1	i	i	-1.2	i	-3	i	x	x
COc1ccc(Cl)cc1NC(=O)C12CCC(C)(C(=O)O1)C2(C)C (configuration not stated)	i	i	1.3	i	-11	i	x	x
CNCc1ccccc1Sc1ccc(OC)cc1	i	i	0.29	i	-3	i	x	x
COC(=O)c1cc2c(ccn2-c2ccc(F)cc2)n1Cc1ccc(OC)cc1	i	i	0.03	i	-6	i	x	x
CC(C)CC(C(=O)NCC1CCCO1)N(C(=O)Cn1nnc(-c2ccc(F)cc2)n1)c1ccccc1F (configuration not stated)	i	i	0.03	i	-11	i	x	x
COCCCNC(=S)N(Cc1ccccc1)Cc1ccccc1	i	i	-3.1	i	-9	i	x	x
Cc1cc(O)ccc1Nc1nc(-c2sc(N)nc2C)cs1	i	i	-1.7	i	-16	i	x	x
O=C(OC(c1ccccc1)c1nccc2ccccc12)c1ccccc1 (configuration not stated)	x	-11*	x	x	x	x	105*	0.14*
